Test results from ChEMBL document CHEMBL1154842, “Synthesis, radiolabeling, and biological evaluation of (R)- and (S)-2-amino-3-[(18)F]fluoro-2-methylpropanoic acid (FAMP) and (R)- and (S)-3-[(18)F]fluoro-2-methyl-2-N-(methylamino)propanoic acid (NMeFAMP) as potential PET radioligands for imaging brain tumors” (J Med Chem, 2010).

Legend:
[1] = Ratio of drug level from tumor to brain of Fischer 344 rat bearing rat 9L cells at 20 uCi, iv after 60 mins; conditions: in vivo, 1 h
[2] = rat, in vivo, iv, 1 h
[3] = rat, in vivo, iv, 1 h; remark: listed apart in the source
Bone [4] = experiment: Biodistribution in bone of Fischer 344 rat bearing rat 9L cells at 20 uCi, iv after 60 mins; format: ADME, organism-based, Bone element; conditions: in vivo, 1 h
How it was run: (§1)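 Male Fischer 344 rats (200–250 g) carrying intracranial 9L gliosarcoma (5×10^4 cells implanted stereotactically, 10–12 days growth), under ketamine:xylazine anaesthesia. About 20 μCi tracer in 0.5 mL sterile saline given via tail-vein catheter. Groups of 4–5 were killed by intracardiac KCl at 15 (NMeFAMP only), 30, 60 or 120 min. Tissues were weighed and gamma-counted, decay-corrected, and reported as %ID/g, mean ± SD.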

[5] = Biodistribution in testis of Fischer 344 rat bearing rat 9L cells at 20 uCi, iv after 60 mins; format: ADME, organism-based; conditions: in vivo, 1 h
How it was run: as §1

Lung [6] = experiment: Biodistribution in lung of Fischer 344 rat bearing rat 9L cells at 20 uCi, iv after 60 mins; format: ADME, organism-based; conditions: in vivo, 1 h
How it was run: as §1

Pancreas [7] = experiment: Biodistribution in pancreas of Fischer 344 rat bearing rat 9L cells at 20 uCi, iv after 120 mins; format: ADME, organism-based; conditions: in vivo, 2 h
How it was run: as §1

Heart [8] = experiment: Biodistribution in heart of Fischer 344 rat bearing rat 9L cells at 20 uCi, iv after 60 mins; format: ADME, organism-based; conditions: in vivo, 1 h
How it was run: as §1

[9] = Biodistribution in testis of Fischer 344 rat bearing rat 9L cells at 20 uCi, iv after 120 mins; format: ADME, organism-based; conditions: in vivo, 2 h
How it was run: as §1

[10] = Biodistribution in tumor of Fischer 344 rat bearing rat 9L cells at 20 uCi, iv after 30 mins; format: ADME, organism-based, Neoplasm; conditions: in vivo, 0.5 h
How it was run: as §1

Heart [11] = experiment: Biodistribution in heart of Fischer 344 rat bearing rat 9L cells at 20 uCi, iv after 120 mins; format: ADME, organism-based; conditions: in vivo, 2 h
How it was run: as §1

Pancreas [12] = experiment: Biodistribution in pancreas of Fischer 344 rat bearing rat 9L cells at 20 uCi, iv after 60 mins; format: ADME, organism-based; conditions: in vivo, 1 h
How it was run: as §1

Spleen [13] = experiment: Biodistribution in spleen of Fischer 344 rat bearing rat 9L cells at 20 uCi, iv after 120 mins; format: ADME, organism-based; conditions: in vivo, 2 h
How it was run: as §1

Liver [14] = experiment: Biodistribution in liver of Fischer 344 rat bearing rat 9L cells at 20 uCi, iv after 60 mins; format: ADME, organism-based; conditions: in vivo, 1 h
How it was run: as §1

[15] = Ratio of drug level from tumor to brain of Fischer 344 rat bearing rat 9L cells at 20 uCi, iv after 120 mins; format: ADME, organism-based; conditions: in vivo, 2 h
Bone [16] = experiment: Biodistribution in bone of Fischer 344 rat bearing rat 9L cells at 20 uCi, iv after 120 mins; format: ADME, organism-based, Bone element; conditions: in vivo, 2 h
How it was run: as §1

Brain = experiment: Biodistribution in brain of Fischer 344 rat bearing rat 9L cells at 20 uCi, iv after 30 mins; conditions: in vivo, 0.5 h
Liver [17] = experiment: Biodistribution in liver of Fischer 344 rat bearing rat 9L cells at 20 uCi, iv after 30 mins; format: ADME, organism-based; conditions: in vivo, 0.5 h
How it was run: as §1

Muscle tissue [18] = experiment: Biodistribution in muscle of Fischer 344 rat bearing rat 9L cells at 20 uCi, iv after 30 mins; format: ADME, organism-based; conditions: in vivo, 0.5 h
How it was run: as §1

[19] = Biodistribution in testis of Fischer 344 rat bearing rat 9L cells at 20 uCi, iv after 30 mins; format: ADME, organism-based; conditions: in vivo, 0.5 h
How it was run: as §1

Bone [20] = experiment: Biodistribution in bone of Fischer 344 rat bearing rat 9L cells at 20 uCi, iv after 30 mins; format: ADME, organism-based, Bone element; conditions: in vivo, 0.5 h
How it was run: as §1

Blood [21] = experiment: Biodistribution in blood of Fischer 344 rat bearing rat 9L cells at 20 uCi, iv after 60 mins; format: ADME, organism-based; conditions: in vivo, 1 h
How it was run: as §1

Kidney [22] = experiment: Biodistribution in kidney of Fischer 344 rat bearing rat 9L cells at 20 uCi, iv after 30 mins; format: ADME, organism-based; conditions: in vivo, 0.5 h
How it was run: as §1

Spleen [23] = experiment: Biodistribution in spleen of Fischer 344 rat bearing rat 9L cells at 20 uCi, iv after 30 mins; format: ADME, organism-based; conditions: in vivo, 0.5 h
How it was run: as §1

Spleen [24] = experiment: Biodistribution in spleen of Fischer 344 rat bearing rat 9L cells at 20 uCi, iv after 60 mins; format: ADME, organism-based; conditions: in vivo, 1 h
How it was run: as §1

Kidney [25] = experiment: Biodistribution in kidney of Fischer 344 rat bearing rat 9L cells at 20 uCi, iv after 120 mins; format: ADME, organism-based; conditions: in vivo, 2 h
How it was run: as §1

Muscle tissue [26] = experiment: Biodistribution in muscle of Fischer 344 rat bearing rat 9L cells at 20 uCi, iv after 60 mins; format: ADME, organism-based; conditions: in vivo, 1 h
How it was run: as §1

Liver [27] = experiment: Biodistribution in liver of Fischer 344 rat bearing rat 9L cells at 20 uCi, iv after 120 mins; format: ADME, organism-based; conditions: in vivo, 2 h
How it was run: as §1

[28] = Biodistribution in tumor of Fischer 344 rat bearing rat 9L cells at 20 uCi, iv after 30 mins; conditions: in vivo, 0.5 h
Heart [29] = experiment: Biodistribution in heart of Fischer 344 rat bearing rat 9L cells at 20 uCi, iv after 30 mins; format: ADME, organism-based; conditions: in vivo, 0.5 h
How it was run: as §1

Kidney [30] = experiment: Biodistribution in kidney of Fischer 344 rat bearing rat 9L cells at 20 uCi, iv after 60 mins; format: ADME, organism-based; conditions: in vivo, 1 h
How it was run: as §1

Blood [31] = experiment: Biodistribution in blood of Fischer 344 rat bearing rat 9L cells at 20 uCi, iv after 30 mins; format: ADME, organism-based; conditions: in vivo, 0.5 h
How it was run: as §1

Lung [32] = experiment: Biodistribution in lung of Fischer 344 rat bearing rat 9L cells at 20 uCi, iv after 30 mins; format: ADME, organism-based; conditions: in vivo, 0.5 h
How it was run: as §1

Lung [33] = experiment: Biodistribution in lung of Fischer 344 rat bearing rat 9L cells at 20 uCi, iv after 120 mins; format: ADME, organism-based; conditions: in vivo, 2 h
How it was run: as §1

Muscle tissue [34] = experiment: Biodistribution in muscle of Fischer 344 rat bearing rat 9L cells at 20 uCi, iv after 120 mins; format: ADME, organism-based; conditions: in vivo, 2 h
How it was run: as §1

Blood [35] = experiment: Biodistribution in blood of Fischer 344 rat bearing rat 9L cells at 20 uCi, iv after 120 mins; format: ADME, organism-based; conditions: in vivo, 2 h
How it was run: as §1

Pancreas [36] = experiment: Biodistribution in pancreas of Fischer 344 rat bearing rat 9L cells at 20 uCi, iv after 30 mins; format: ADME, organism-based; conditions: in vivo, 0.5 h
How it was run: as §1

9L [37] = experiment: Cellular uptake in rat 9L cells assessed as inhibition of uptake at 5 uCi measured […] by gamma counting in presence of system A transport inhibitor MeAIB relative to control; format: ADME, cell-based; set-up: scale not given: the % may be the effect or the level left
How it was run: (§2)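 9L rat gliosarcoma cells, grown in DMEM with 10% FCS, were trypsinised and washed in HBSS. About 5×10^5 cells were incubated with 5 μCi tracer in amino-acid-free HBSS for 30 min at 37 °C, with or without 10 mM final BCH, MeAIB or ACS (3.3 mM each Ala/Cys/Ser). Cells were washed cold, gamma-counted and decay-corrected. Inhibition is percent of control; triplicates, one-way ANOVA.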

9L [38] = experiment: Cellular uptake in rat 9L cells at 5 uCi measured […] by gamma counting in presence of system A transport inhibitor MeAIB; format: ADME, cell-based
How it was run: (§3)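 9L rat gliosarcoma cells (DMEM, 10% FCS, 37 °C, 5% CO2) were trypsinised and washed in HBSS. About 5×10^5 cells took up 5 μCi tracer for 30 min in 0.1 mL amino acid-free HBSS, with inhibitor at 10 mM final (ACS: 3.3 mM each of alanine, cysteine, serine). Cells were spun and rinsed twice with ice-cold HBSS, then gamma counted with decay correction. Triplicates; uptake is % ID per 5×10^5 cells.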

9L [39] = experiment: Cellular uptake in rat 9L cells at 5 uCi measured […] by gamma counting in presence of system L transport inhibitor BCH; format: ADME, cell-based
How it was run: as §3

9L [40] = experiment: Cellular uptake in rat 9L cells at 5 uCi measured […] by gamma counting; format: ADME, cell-based
How it was run: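 9L rat gliosarcoma cells, grown in DMEM with 10% FCS, were trypsinised and washed in HBSS. About 5×10^5 cells were exposed to 5 μCi tracer in amino-acid-free HBSS for 30 min at 37 °C, 5% CO2, then centrifuged and rinsed twice with ice-cold HBSS. Cells were gamma-counted and decay-corrected, with uptake reported as % of initial dose per 5×10^5 cells ± SD, n=3.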

9L [41] = experiment: Cellular uptake in rat 9L cells at 5 uCi measured per 0.5 million cells by gamma counting in presence of system ASC transport inhibitor ACS
9L [42] = experiment: Cellular uptake in rat 9L cells assessed as inhibition of uptake at 5 uCi measured […] by gamma counting in presence of system ASC transport inhibitor ACS relative to control; format: ADME, cell-based; set-up: scale not given: the % may be the effect or the level left
How it was run: as §2

9L [43] = experiment: Cellular uptake in rat 9L cells assessed as inhibition of uptake at 5 uCi measured […] by gamma counting in presence of system L transport inhibitor BCH relative to control; format: ADME, cell-based; set-up: scale not given: the % may be the effect or the level left
How it was run: as §2

OC[C@H]1O[C@@H](O)[C@H]([18F])[C@@H](O)[C@@H]1O [FLUDEOXYGLUCOSE-F18]
Ratio [1]: 0.8
Drug uptake [2]: 1.3 % ID/g
Drug uptake [3]: 1.05 % ID/g

C[C@@](N)(C[18F])C(=O)O.Cl
Drug uptake (Bone [4]): 0.3 % ID/g
Drug uptake [5]: 0.16 % ID/g
Drug uptake (Lung [6]): 0.47 % ID/g
Ratio [1]: 30.9
Drug uptake (Pancreas [7]): 2.79 % ID/g
Drug uptake (Heart [8]): 0.41 % ID/g
Drug uptake [9]: 0.17 % ID/g
Ratio [10]: 21.1
Drug uptake (Heart [11]): 0.34 % ID/g
Drug uptake (Pancreas [12]): 3.91 % ID/g
Drug uptake (Spleen [13]): 0.51 % ID/g
Drug uptake (Liver [14]): 0.54 % ID/g
Ratio [15]: 27.7
Drug uptake (Bone [16]): 0.31 % ID/g
Drug uptake (Brain): 0.07 % ID/g
Drug uptake [2]: 0.06 % ID/g
Drug uptake (Liver [17]): 0.61 % ID/g
Drug uptake (Muscle tissue [18]): 0.47 % ID/g
Drug uptake [19]: 0.19 % ID/g
Drug uptake (Bone [20]): 0.3 % ID/g
Drug uptake (Blood [21]): 0.4 % ID/g
Drug uptake (Kidney [22]): 8.71 % ID/g
Drug uptake (Spleen [23]): 0.73 % ID/g
Drug uptake (Spleen [24]): 0.62 % ID/g
Drug uptake (Kidney [25]): 6.88 % ID/g
Drug uptake (Muscle tissue [26]): 0.37 % ID/g
Drug uptake (Liver [27]): 0.42 % ID/g
Drug uptake [28]: 1.38 % ID/g
Drug uptake (Heart [29]): 0.43 % ID/g
Drug uptake (Kidney [30]): 7.62 % ID/g
Drug uptake (Blood [31]): 0.58 % ID/g
Drug uptake (Lung [32]): 0.67 % ID/g
Drug uptake (Lung [33]): 0.36 % ID/g
Drug uptake (Muscle tissue [34]): 0.36 % ID/g
Drug uptake (Blood [35]): 0.32 % ID/g
Drug uptake (Pancreas [36]): 3.75 % ID/g
Drug uptake [3]: 1.82 % ID/g

CN[C@](C)(CF)C(=O)O.Cl
Activity (9L [37]): 79%
Drug uptake (9L [38]): 0.82 %ID
Drug uptake (9L [39]): 2.76 %ID
Drug uptake (9L [40]): 3.87 %ID
Drug uptake (9L [41]): 1.62 %ID
Activity (9L [42]): 58%
Activity (9L [43]): 29%

C[C@@](N)(CF)C(=O)O.Cl
Activity (9L [37]): 31%
Drug uptake (9L [38]): 3.29 %ID
Drug uptake (9L [39]): 1.21 %ID
Drug uptake (9L [40]): 4.77 %ID
Drug uptake (9L [41]): 1.33 %ID
Activity (9L [42]): 72%
Activity (9L [43]): 75%
